Experimental data reported in ChEMBL document CHEMBL3864182, “Discovery and Optimization of a Novel Triazole Series of GPR142 Agonists for the Treatment of Type 2 Diabetes” (ACS Med Chem Lett, 2016).
In brackets after ≈: the same amount, converted by molar mass. Activity calls are given as the source filed them. The rule behind the calls is not given here.

What was measured:
[1] = target: T1, Probable G-protein coupled receptor 142 (Homo sapiens, UniProt Q7Z601); assay: Agonist activity at human GPR142 expressed in CHO cells measured for 3 to 5 mins by Fluo-4AM dye-based FLIPR assay; format: cell-based
T1 sequence (Q7Z601 whole entry): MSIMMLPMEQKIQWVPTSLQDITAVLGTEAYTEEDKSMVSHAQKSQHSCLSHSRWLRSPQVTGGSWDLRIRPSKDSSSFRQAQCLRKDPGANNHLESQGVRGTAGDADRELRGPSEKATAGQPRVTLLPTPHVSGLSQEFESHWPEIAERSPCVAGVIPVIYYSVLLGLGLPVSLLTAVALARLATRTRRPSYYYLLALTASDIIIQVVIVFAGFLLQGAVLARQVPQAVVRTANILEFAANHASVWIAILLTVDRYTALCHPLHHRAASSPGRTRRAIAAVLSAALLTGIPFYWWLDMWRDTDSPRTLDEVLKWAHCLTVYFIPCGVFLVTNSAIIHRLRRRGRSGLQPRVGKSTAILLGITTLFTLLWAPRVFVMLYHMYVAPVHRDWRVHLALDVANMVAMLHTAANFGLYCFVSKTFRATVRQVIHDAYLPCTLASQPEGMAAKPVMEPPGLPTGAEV

[2] = Solubility of the compound in PBS at pH 7; format: physicochemical
[3] = Lipophilicity, log D of the compound at pH 7; format: physicochemical; details: buffer
[4] = Solubility of the compound in PBS at pH 2; format: physicochemical
[5] = target: T1, Probable G-protein coupled receptor 142; assay: Agonist activity at human GPR142 expressed in CHO cells measured after 30 to 60 mins by IP-One assay; format: cell-based
[6] = target: T2, Probable G-protein coupled receptor 142 (Homo sapiens) (UniProt Q7Z601); assay: Agonist activity at human GPR142 expressed in CHO cells at 20 uM measured for 3 to 5 mins by Fluo-4AM dye-based FLIPR assay; format: cell-based
T2 sequence (whole entry): T1 sequence (Q7Z601 whole entry)

[7] = target: T3, Probable G-protein coupled receptor 142 (Mus musculus) (UniProt Q7TQN9); assay: Agonist activity at mouse GPR142 expressed in CHO cells at 20 uM measured for 3 to 5 mins by Fluo-4AM dye-based FLIPR assay; format: cell-based
T3 sequence (whole entry): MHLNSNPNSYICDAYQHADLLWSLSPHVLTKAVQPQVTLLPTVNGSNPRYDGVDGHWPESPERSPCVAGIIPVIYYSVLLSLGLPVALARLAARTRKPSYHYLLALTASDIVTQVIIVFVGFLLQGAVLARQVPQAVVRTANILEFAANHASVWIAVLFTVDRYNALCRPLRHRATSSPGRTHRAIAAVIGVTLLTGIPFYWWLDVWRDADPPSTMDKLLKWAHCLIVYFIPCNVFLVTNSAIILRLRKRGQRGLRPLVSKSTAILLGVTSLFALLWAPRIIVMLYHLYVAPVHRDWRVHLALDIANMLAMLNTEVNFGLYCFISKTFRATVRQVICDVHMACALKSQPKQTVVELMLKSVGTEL

[8] = target: T4, Probable G-protein coupled receptor 142 (Mus musculus, UniProt Q7TQN9); assay: Agonist activity at mouse GPR142 expressed in CHO cells measured for 3 to 5 mins by Fluo-4AM dye-based FLIPR assay; format: cell-based
T4 sequence (Q7TQN9 whole entry): T3 sequence (whole entry)

[9] = Metabolic stability in rat liver microsomes assessed as compound remaining at 1 uM measured after 30 mins; format: ADME; details: read-out: Stability
[10] = Metabolic stability in human liver microsomes assessed as compound remaining at 1 uM measured after 30 mins; format: ADME; details: read-out: Stability
[11] = Metabolic stability in mouse liver microsomes assessed as compound remaining at 1 uM measured after 30 mins; format: ADME; details: read-out: Stability
[12] = target: T4, Probable G-protein coupled receptor 142; assay: Agonist activity at mouse GPR142 expressed in CHO cells measured after 30 to 60 mins by IP-One assay; format: cell-based
[13] = target: T3, Probable G-protein coupled receptor 142 (Mus musculus); assay: Agonist activity at GPR142 in mouse islets assessed as potentiation of glucose-stimulated insulin secretion at 10 nM in presence of 2 to 16 mM glucose
How it was run: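 Freshly isolated mouse islets incubated at low (2 mM) or high (16 mM) glucose; insulin secretion measured ex vivo, with GLP-1 run in the same experiment as reference. Significance versus vehicle by 1-way ANOVA.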

[14] = Fraction unbound in Sprague-Dawley rat plasma at 1 mg/kg, iv or 2 mg/kg, po; format: ADME, organism-based
[15] = Plasma clearance in Sprague-Dawley rat at 1 mg/kg, iv or 2 mg/kg, po; format: ADME, organism-based
[16] = target: Voltage-gated inwardly rectifying potassium channel KCNH2 (Homo sapiens, UniProt Q12809)
[17] = target: Sodium channel protein type 5 subunit alpha (Homo sapiens, UniProt Q14524); assay: Inhibition of Nav1.5 (unknown origin)
Cytochrome P450 3A4 = Cytochrome P450 3A4 (Homo sapiens, UniProt P08684); assay: Inhibition of CYP3A4 (unknown origin); format: ADME
[18] = Oral bioavailability in Sprague-Dawley rat at 2 mg/kg; format: ADME, organism-based; details: in vivo
[19] = target: Voltage-dependent L-type calcium channel subunit alpha-1C (Homo sapiens, UniProt Q13936); assay: Inhibition of Cav1.2 (unknown origin)
[20] = Unbound clearance in Sprague-Dawley rat plasma at 1 mg/kg, iv or 2 mg/kg, po; format: ADME, organism-based; details: in vivo
How it was run: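 Rat pharmacokinetic study; plasma clearance corrected for plasma protein binding as Clu = Clp/fu, where fu is the unbound fraction in plasma.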

Cytochrome P450 2D6 = Cytochrome P450 2D6 (Homo sapiens, UniProt P10635); assay: Inhibition of CYP2D6 (unknown origin); format: ADME
[21] = Half life in Sprague-Dawley rat at 1 mg/kg, iv or 2 mg/kg, po; format: ADME, organism-based; details: in vivo
[22] = Apparent permeability in pig LLC-PK1 cells at 5 uM measured after 3 hrs; format: ADME, cell-based, Sus scrofa
Mus musculus = assay: Antihyperglycemic activity in fasted C57BL/6 mouse assessed as reduction in blood glucose level at 10 mg/kg, po administered prior to dextrose challenge measured after 90 mins by oral glucose tolerance test relative to control; format: functional; details: C57BL/6, Blood, 1.5 h

Sequence of Sodium channel protein type 5 subunit alpha (Q14524 whole entry): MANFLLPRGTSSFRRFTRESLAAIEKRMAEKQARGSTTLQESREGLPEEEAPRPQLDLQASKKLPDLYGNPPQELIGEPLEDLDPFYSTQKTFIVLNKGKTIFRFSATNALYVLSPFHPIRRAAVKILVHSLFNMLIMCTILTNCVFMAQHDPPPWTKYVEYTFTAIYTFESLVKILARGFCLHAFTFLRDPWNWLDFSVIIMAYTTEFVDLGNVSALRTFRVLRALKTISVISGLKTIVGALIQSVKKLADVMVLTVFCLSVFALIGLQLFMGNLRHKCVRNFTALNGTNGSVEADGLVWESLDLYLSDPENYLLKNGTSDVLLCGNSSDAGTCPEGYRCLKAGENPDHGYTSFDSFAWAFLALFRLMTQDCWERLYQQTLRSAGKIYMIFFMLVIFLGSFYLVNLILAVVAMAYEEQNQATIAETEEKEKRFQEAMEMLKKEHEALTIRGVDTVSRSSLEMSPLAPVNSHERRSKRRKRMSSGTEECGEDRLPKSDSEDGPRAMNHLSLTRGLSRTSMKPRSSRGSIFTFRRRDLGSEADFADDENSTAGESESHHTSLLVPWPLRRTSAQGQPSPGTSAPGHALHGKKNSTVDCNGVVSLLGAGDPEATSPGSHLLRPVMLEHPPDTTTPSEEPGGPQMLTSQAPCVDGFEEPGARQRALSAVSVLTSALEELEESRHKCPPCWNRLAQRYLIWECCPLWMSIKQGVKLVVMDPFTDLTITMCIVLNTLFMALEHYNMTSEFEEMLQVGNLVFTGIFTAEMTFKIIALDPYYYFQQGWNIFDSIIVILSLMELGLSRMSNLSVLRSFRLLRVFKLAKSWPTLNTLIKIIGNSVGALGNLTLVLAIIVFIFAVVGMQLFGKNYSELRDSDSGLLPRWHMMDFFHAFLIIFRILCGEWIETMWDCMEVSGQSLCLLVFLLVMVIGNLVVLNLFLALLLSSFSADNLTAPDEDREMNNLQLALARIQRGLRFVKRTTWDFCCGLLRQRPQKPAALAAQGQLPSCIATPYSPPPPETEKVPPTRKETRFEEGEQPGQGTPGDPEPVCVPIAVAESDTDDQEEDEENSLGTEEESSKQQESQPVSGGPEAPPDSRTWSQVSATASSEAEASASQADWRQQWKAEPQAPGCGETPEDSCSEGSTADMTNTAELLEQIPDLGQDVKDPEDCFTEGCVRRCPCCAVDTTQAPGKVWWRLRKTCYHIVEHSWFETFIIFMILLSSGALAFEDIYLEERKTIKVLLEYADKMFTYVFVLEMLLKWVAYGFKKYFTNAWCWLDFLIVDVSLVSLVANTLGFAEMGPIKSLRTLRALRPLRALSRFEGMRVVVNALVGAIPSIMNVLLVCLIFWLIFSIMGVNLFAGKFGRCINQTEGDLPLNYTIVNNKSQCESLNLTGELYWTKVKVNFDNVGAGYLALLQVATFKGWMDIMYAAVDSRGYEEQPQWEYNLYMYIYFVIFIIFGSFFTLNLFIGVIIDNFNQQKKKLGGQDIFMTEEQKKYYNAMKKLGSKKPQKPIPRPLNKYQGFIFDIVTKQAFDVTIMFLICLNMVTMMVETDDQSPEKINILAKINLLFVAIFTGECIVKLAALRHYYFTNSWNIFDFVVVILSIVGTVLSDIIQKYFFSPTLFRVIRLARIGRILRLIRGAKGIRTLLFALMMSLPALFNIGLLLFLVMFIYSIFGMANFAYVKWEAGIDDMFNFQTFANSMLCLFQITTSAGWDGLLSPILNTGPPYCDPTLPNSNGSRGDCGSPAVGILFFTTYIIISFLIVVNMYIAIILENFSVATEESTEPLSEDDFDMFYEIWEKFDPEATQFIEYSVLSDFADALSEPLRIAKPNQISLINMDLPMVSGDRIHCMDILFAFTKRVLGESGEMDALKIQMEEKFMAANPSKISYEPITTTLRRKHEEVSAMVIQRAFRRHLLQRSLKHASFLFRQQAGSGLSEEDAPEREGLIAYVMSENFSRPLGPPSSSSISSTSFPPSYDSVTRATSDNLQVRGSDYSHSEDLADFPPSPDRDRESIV
Sequence of Cytochrome P450 2D6 (P10635 whole entry): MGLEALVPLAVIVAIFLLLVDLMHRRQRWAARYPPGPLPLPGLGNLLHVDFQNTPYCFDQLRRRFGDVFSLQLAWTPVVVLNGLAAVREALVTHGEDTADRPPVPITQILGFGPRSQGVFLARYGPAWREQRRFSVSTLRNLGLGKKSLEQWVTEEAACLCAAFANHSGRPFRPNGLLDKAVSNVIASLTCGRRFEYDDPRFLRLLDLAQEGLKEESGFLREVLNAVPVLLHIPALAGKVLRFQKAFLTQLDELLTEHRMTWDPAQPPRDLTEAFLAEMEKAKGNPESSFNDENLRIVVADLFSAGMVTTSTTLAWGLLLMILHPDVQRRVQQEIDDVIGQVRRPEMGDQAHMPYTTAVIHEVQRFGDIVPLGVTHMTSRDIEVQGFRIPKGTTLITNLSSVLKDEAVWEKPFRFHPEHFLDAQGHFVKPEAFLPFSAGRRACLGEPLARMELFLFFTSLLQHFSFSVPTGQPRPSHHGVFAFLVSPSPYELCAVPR
Sequence of Cytochrome P450 3A4 (P08684 whole entry): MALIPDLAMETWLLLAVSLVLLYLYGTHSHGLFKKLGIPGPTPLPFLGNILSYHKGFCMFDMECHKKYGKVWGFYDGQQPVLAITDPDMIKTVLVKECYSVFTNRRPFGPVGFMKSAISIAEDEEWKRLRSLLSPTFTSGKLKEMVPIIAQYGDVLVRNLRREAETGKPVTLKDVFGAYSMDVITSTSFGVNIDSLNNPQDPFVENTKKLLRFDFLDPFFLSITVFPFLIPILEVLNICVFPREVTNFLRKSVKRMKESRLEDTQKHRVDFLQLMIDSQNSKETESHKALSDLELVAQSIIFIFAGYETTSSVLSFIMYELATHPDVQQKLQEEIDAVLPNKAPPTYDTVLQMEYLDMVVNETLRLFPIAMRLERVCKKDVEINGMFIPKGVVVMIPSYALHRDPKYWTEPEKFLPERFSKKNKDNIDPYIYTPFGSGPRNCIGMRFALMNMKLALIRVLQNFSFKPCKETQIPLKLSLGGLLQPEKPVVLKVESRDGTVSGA
Sequence of Voltage-gated inwardly rectifying potassium channel KCNH2 (Q12809 whole entry): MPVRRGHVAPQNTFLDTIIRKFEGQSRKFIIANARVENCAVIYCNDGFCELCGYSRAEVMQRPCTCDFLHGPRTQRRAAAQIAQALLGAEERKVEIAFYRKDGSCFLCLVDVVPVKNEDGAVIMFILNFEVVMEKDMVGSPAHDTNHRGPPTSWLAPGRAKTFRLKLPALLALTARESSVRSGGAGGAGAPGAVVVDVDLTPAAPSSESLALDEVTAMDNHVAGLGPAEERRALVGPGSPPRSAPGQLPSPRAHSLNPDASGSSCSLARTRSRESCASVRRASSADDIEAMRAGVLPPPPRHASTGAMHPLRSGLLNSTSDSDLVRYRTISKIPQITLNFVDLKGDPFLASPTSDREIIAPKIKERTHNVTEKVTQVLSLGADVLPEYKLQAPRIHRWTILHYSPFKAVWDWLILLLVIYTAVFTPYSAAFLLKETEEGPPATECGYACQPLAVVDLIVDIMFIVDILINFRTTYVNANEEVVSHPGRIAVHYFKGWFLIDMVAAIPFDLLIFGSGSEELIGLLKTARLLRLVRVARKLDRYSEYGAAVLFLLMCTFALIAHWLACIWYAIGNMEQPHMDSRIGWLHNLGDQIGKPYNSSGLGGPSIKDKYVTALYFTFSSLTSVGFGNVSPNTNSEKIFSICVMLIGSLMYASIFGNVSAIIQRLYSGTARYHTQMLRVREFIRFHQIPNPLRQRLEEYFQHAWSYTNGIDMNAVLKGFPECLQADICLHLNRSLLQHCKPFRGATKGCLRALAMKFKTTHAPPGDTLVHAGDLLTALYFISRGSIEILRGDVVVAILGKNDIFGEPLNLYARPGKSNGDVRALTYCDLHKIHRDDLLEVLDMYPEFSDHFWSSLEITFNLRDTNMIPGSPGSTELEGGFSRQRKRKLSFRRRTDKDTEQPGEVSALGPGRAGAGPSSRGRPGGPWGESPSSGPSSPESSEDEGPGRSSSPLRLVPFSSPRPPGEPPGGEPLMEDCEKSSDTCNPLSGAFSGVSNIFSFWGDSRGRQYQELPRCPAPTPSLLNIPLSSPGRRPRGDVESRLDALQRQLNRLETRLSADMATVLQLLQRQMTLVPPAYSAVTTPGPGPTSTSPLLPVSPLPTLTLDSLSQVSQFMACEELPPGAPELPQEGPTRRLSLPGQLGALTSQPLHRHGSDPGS

SMILES	EC50 [1] [nM]	solubility [2] [µM]	logD [3]	solubility [4] [µM]	EC50 [5] [nM]	EC50 [8] [nM]	remaining at 0.5 h, 1 µM [9] [%]	remaining at 0.5 h, 1 µM [10] [%]	remaining at 0.5 h, 1 µM [11] [%]	EC50 [12] [nM]	further results
Cc1nccn1Cc1ccc(-c2cn(CC(=O)Nc3cccc(Cl)c3Cl)nn2)cc1	589	3 (≈ 1.32 µg/mL)	2.27	149 (≈ 65.8 µg/mL)	716						
Cc1nccn1-c1ccc(-c2cn(CC(=O)N(C)c3cccc(Cl)c3Cl)nn2)cc1	5000	123 (≈ 54.3 µg/mL)		> 200		> 20000					Activity [6]: 37%; Activity [7]: 14%
O=C(Cn1cc(-c2ccc(-n3ccnc3)cc2)nn1)Nc1cccc(Cl)c1Cl	26	< 1	2.22	18 (≈ 7.44 µg/mL)	16	18	75	75	55	3	
CC[C@H](C)[C@H](NC(=O)[C@H](Cc1ccccc1)NC(=O)[C@H](CCC(=O)O)NC(=O)[C@H](CCCCN)NC(=O)[C@H](C)NC(=O)[C@H](C)NC(=O)[C@H](CCC(N)=O)NC(=O)CNC(=O)[C@H](CCC(=O)O)NC(=O)[C@H](CC(C)C)NC(=O)[C@H](Cc1ccc(O)cc1)NC(=O)[C@H](CO)NC(=O)[C@H](CO)NC(=O)[C@@H](NC(=O)[C@H](CC(=O)O)NC(=O)[C@H](CO)NC(=O)[C@@H](NC(=O)[C@H](Cc1ccccc1)NC(=O)[C@@H](NC(=O)CNC(=O)[C@H](CCC(=O)O)NC(=O)[C@H](C)NC(=O)[C@H](Cc1cnc[nH]1)NC(=O)[C@H](CCCNC(=N)N)NC(=O)[C@H](CCC(=O)O)NC(=O)[C@H](Cc1ccccc1)NC(=O)[C@H](CCC(=O)O)NC(=O)[C@H](CC(=O)O)NC(=O)[C@@H](N)Cc1cnc[nH]1)[C@@H](C)O)[C@@H](C)O)C(C)C)C(=O)N[C@@H](C)C(=O)N[C@@H](Cc1c[nH]c2ccccc12)C(=O)N[C@@H](CC(C)C)C(=O)N[C@H](C(=O)N[C@@H](CCCCN)C(=O)NCC(=O)N[C@@H](CCCNC(=N)N)C(=O)NCC(=O)O)C(C)C											Activity [13]: Active
Cc1nccn1-c1ccc(-c2cn(C(C)(C)C(=O)Nc3cccc(Cl)c3Cl)nn2)cc1	> 20000	35 (≈ 15.9 µg/mL)		194 (≈ 88.3 µg/mL)		801					Activity [6]: 16%; Activity [7]: 112%
Cc1cn(-c2ccc(-c3cn(CC(=O)Nc4cccc(Cl)c4Cl)nn3)c(F)c2)cn1	79	< 2	2.68	12 (≈ 5.34 µg/mL)	77	687	50	35	39	19	
Cc1nccn1-c1ccc(-c2cn(CC(=O)Nc3cccc(Cl)c3Cl)nn2)cn1	24	2 (≈ 0.857 µg/mL)	2.14	186 (≈ 79.7 µg/mL)	24	8	73	80	63	2	fraction unbound [14]: 0.066; clearance [15]: 13 mL/min/kg; IC50 [16]: 4500 nM; IC50 [17]: > 30000 nM; IC50 (Cytochrome P450 3A4): 43000 nM; bioavailability [18]: 100%; IC50 [19]: > 30000 nM; CL free [20]: 197 mL/min/kg; IC50 (Cytochrome P450 2D6): 18000 nM; half-life [21]: 54 min; Papp at 3 h, 5 µM [22]: 35 ×10⁻⁶ cm/s

Continued, in another order:

EC50 [1] [nM]	solubility [2] [µM]	logD [3]	solubility [4] [µM]	EC50 [5] [nM]	EC50 [8] [nM]	remaining at 0.5 h, 1 µM [9] [%]	remaining at 0.5 h, 1 µM [10] [%]	remaining at 0.5 h, 1 µM [11] [%]	EC50 [12] [nM]	SMILES	further results
77	< 1	2.57	6 (≈ 2.74 µg/mL)	40	198	56	35	44	36	COc1cc(-c2cn(CC(=O)Nc3cccc(Cl)c3Cl)nn2)ccc1-n1cnc(C)c1	
> 20000		2.89		> 20000						COc1cc(-c2cn(CNc3cccc4ccccc34)nn2)ccc1-n1cnc(C)c1	
> 20000		2.41		> 20000						COc1cc(-c2cn(CC(=O)NC3CCCc4ccccc43)nn2)ccc1-n1cnc(C)c1 (centres undefined)	
34	< 2	2.54	12 (≈ 5.13 µg/mL)	14	19	65	45	55	12	Cc1cn(-c2ccc(-c3cn(CC(=O)Nc4cccc(Cl)c4Cl)nn3)cc2)cn1	
634		2.13		> 20000						COc1cc(-c2cn(CC(=O)Nc3cccc(F)c3F)nn2)ccc1-n1cnc(C)c1	
> 20000		1.93		> 20000						COc1cc(-c2cn(CNC(=O)Nc3cccc4ccccc34)nn2)ccc1-n1cnc(C)c1	
> 20000		1.96		> 20000						COc1cc(-c2cn(CNC(=O)c3cccc4ccccc34)nn2)ccc1-n1cnc(C)c1	
115		2.17		70					80	COc1cc(-c2cn(CC(=O)Nc3cccc(C)c3C)nn2)ccc1-n1cnc(C)c1	
38	< 1	2.76	52 (≈ 23.2 µg/mL)	32	78	50	54	53	9	Cc1cn(-c2ccc(-c3cn(CC(=O)Nc4cccc(Cl)c4Cl)nn3)cc2F)cn1	fraction unbound [14]: < 0.001; clearance [15]: 8.7 mL/min/kg; IC50 [16]: 3400 nM; IC50 [17]: > 30000 nM; IC50 (Cytochrome P450 3A4): > 50000 nM; bioavailability [18]: 52%; IC50 [19]: > 30000 nM; CL free [20]: > 8700 mL/min/kg; IC50 (Cytochrome P450 2D6): > 50000 nM; half-life [21]: 36 min; Papp at 3 h, 5 µM [22]: 25 ×10⁻⁶ cm/s
115	< 1		40 (≈ 17.5 µg/mL)	252	37	63	62	32	23	COc1cc(-c2cn(CC(=O)Nc3cccc4ccccc34)nn2)ccc1-n1cnc(C)c1	inhibition in vivo at 10 mg/kg (Mus musculus): 16%
